A short description of the data set: Toxicity liver stage against HepG2, at 10uM. Type of data set: cell-based. More on the design: test concentration 10 uM, cell line HepG2-A16-CD81EGFP. Particulars: human, HepG2-A16-CD81EGFP cells; read-out: INHIBITION
The procedure, abridged:
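Uninfected HepG2-A16-CD81EGFP cells, 3 × 10^3 per well, 1536-well, plated on prespotted compound at 10 μM final, parasite-free screening media added to match infected plates; puromycin 10 μM positive, DMSO 0.5% negative; run in parallel with 48 h PbLuc assay at 37 °C, 5% CO2; viability by CellTiter-Glo luminescence, normalized to controls.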
In the case of `COc1ccccc1-n1nc(C(C)C)nc1Cc1nnc(N)s1`, the cytotoxicity at 10 µM is 6.48%.

For the compound `CN(Cc1ccc2c(c1)OCCO2)Cc1nnnn1-c1ccccc1`, the cytotoxicity at 10 µM worked out at 20.5%.

With `CC(C)c1cc(NCC2(Cn3cccn3)CC2)n2nccc2n1`, the cytotoxicity at 10 µM was -10.9%.

As for `COCCN1CCOCC12CCN(c1cnccn1)CC2`, the cytotoxicity at 10 µM was -102%.

Turning to `Cc1nc(C2CCCN(C(=O)COCCc3ccccc3)C2)no1` (configuration not stated), the cytotoxicity at 10 µM was -11.1%.

Take `CC(C)Cc1cc(NC(=O)c2n[nH]c3ccccc23)n(C)n1`: the cytotoxicity at 10 µM is -15.9%.

With `O=C(Cn1cc(Cl)cn1)Nc1ccc2c(c1)OCCCO2`, the cytotoxicity at 10 µM came out at 4.98%.

As to `COc1cc(CNc2cc(-c3ccoc3C)nn2CCO)ccc1F`, the cytotoxicity at 10 µM was -14.6%.

As to `CCOCCS(=O)(=O)N(CC)Cc1ccc(Cl)s1`, the cytotoxicity at 10 µM is -6.15%.

Take `NC(=O)Cc1ccc(OCc2noc(C(=O)N3CCCC3)n2)cc1`: the cytotoxicity at 10 µM was -13.6%.

For `O=C(C1CC(F)(F)C1)N1C[C@@H]2CN(CC3CCCC3)CCO[C@@H]2C1`, the cytotoxicity at 10 µM is -8.02%.

With `CS(=O)(=O)Cc1nc(C2CC2)nn1-c1ccccn1`, the cytotoxicity at 10 µM turned out to be 1.87%.

With `COc1ccc(CCC(=O)NCCC2CCCO2)cc1Br` (configuration not stated), the cytotoxicity at 10 µM came to 2.6%.

With `CCC(N)c1ccccc1OCC(=O)N1CCCC1` (configuration not stated), the cytotoxicity at 10 µM was -5.16%.

For the compound `NC(=O)CCn1ccc(NCc2cc(F)ccc2Br)n1`, the cytotoxicity at 10 µM is -1.91%.

In the case of `CC(=O)c1cccc(OCCCC(=O)N(C)CCc2ccncc2)c1`, the cytotoxicity at 10 µM was -11.7%.

On to `CC(C)CNC(=O)c1c(-n2cnnn2)sc2c1CCC2`, for which the cytotoxicity at 10 µM is -4.56%.

On to `CN(C)C(=O)C1CN(Cc2nccs2)CCN(S(C)(=O)=O)C1` (configuration not stated), for which the cytotoxicity at 10 µM turned out to be 0.325%.

Turning to `COc1cccc(-n2c(C)cc(C(=O)NCCCC(N)=O)c2C)c1`, the cytotoxicity at 10 µM is -11.9%.

`Cc1cn(-c2ccccc2)nc1NS(=O)(=O)c1cc(C(=O)O)sc1C`: the cytotoxicity at 10 µM was -4.87%.

Take `Cc1nnc(NC(=O)N2CCN(Cc3ccc(F)cc3)C(=O)C2)s1`: the cytotoxicity at 10 µM is -0.392%.

For the compound `CC(=O)N1CCC(Cc2cnc(-n3ccnc3)cn2)CC1`, the cytotoxicity at 10 µM is -38.8%.

In the case of `CC(C)(C)CNCC1(O)CCCN(Cc2ccccc2F)C1=O` (configuration not stated), the cytotoxicity at 10 µM came to 9.04%.

For `C/C(=C\c1ccco1)CN(C)C(C)Cc1cc(C)ccn1` (configuration not stated), the cytotoxicity at 10 µM was 0.277%.

As to `CCC[C@@H]1CN(C(=O)c2ccccc2-c2ncc[nH]2)C[C@H]1N(C)C`, the cytotoxicity at 10 µM is -3.17%.

Consider `Cc1nnsc1C(=O)NCc1nn(C)c2c1COCC2`, for which the cytotoxicity at 10 µM was -0.543%.

Take `C1CC(CN2C[C@@H]3CC[C@H]2CN(Cc2noc(C4CCCC4)n2)C3)C1`: the cytotoxicity at 10 µM was -15.6%.

`Cc1nc(Nc2nnc(C)s2)cc(C2CCCN2c2ccncc2)n1` (configuration not stated): the cytotoxicity at 10 µM is -9.99%.

On to `Cc1noc(C)c1C(=O)NCc1cccnc1N(C)C`, for which the cytotoxicity at 10 µM was -9.42%.

Take `O=S(=O)(c1cccc(F)c1)N1C[C@H]2CC[C@@H](C1)N(Cc1ccccc1)C2`: the cytotoxicity at 10 µM was -3.03%.

Consider `O=C(CCOc1cccc(F)c1)N1CCCC1Cn1cccn1` (configuration not stated), for which the cytotoxicity at 10 µM is -5.7%.

As to `O=C(NCCCn1ccnc1)N1CCN(c2cccs2)CC1`, the cytotoxicity at 10 µM was -2.53%.

With `COc1ncccc1CN1CCn2c(C(=O)N3CCCC3)cnc2C1`, the cytotoxicity at 10 µM was 8.28%.

Consider `COc1nccc(N2CCN(Cc3ccc(C)cc3)C(=O)C2)c1C#N`, for which the cytotoxicity at 10 µM is -16.5%.

Consider `CN1CCC(N2CCN3C(=O)NC[C@H]3C2)CC1`, for which the cytotoxicity at 10 µM came out at 2.26%.

For `CN(C(=O)COC1CCCC1)C1CCN(CC2CCOC2)CC1` (configuration not stated), the cytotoxicity at 10 µM is -9.98%.

For `c1ccn2c(C3CCCN(c4ncnc5c4CCNC5)C3)nnc2c1` (configuration not stated), the cytotoxicity at 10 µM was -7.94%.

As for `COc1ccc2ccccc2c1CNCC1CCS(=O)(=O)C1` (configuration not stated), the cytotoxicity at 10 µM was 4.51%.

On to `CCN(CC)c1ccc(NS(=O)(=O)c2cnn(C(C)C)c2)cn1`, for which the cytotoxicity at 10 µM turned out to be 5.02%.

On to `CCN(CC)C(=O)Cn1ccc2cc(NC(=O)C3CCCCC3)ccc21`, for which the cytotoxicity at 10 µM is -5.04%.

For `CC(C)c1nnc2n1CCN(CC(=O)Nc1nncs1)C2`, the cytotoxicity at 10 µM was -4.02%.

Regarding `O=C(Cc1ccc(-n2cnnn2)cc1)Nc1cnn(CC(F)F)c1`, the cytotoxicity at 10 µM is 1.97%.

Consider `COCCN1CCC(CNC(=O)C2(C#N)CCCCC2)CC1`, for which the cytotoxicity at 10 µM was -11.1%.

On to `CC(NC1(CNS(C)(=O)=O)CCOCC1)c1ccccc1` (configuration not stated), for which the cytotoxicity at 10 µM is 6.72%.

With `COc1nc2c(cc1C(=O)NCCCc1csc(N)n1)CCC2`, the cytotoxicity at 10 µM worked out at 3.63%.

On to `NC(=O)NCCC(=O)N1CCC(c2cc(-c3ccccc3Cl)n[nH]2)CC1`, for which the cytotoxicity at 10 µM was -6.67%.

Consider `Nc1nccc(N2CCNC(C(=O)NCc3ccccn3)C2)n1` (configuration not stated), for which the cytotoxicity at 10 µM was -48.5%.

With `O=C(C1CCC1)N1C[C@@H]2CN(Cc3ccncc3)C(=O)[C@@H]2C1`, the cytotoxicity at 10 µM was -113%.

Take `CS(=O)(=O)CCCN(CCc1cccc(F)c1)C1CC1`: the cytotoxicity at 10 µM is -18.3%.

As to `COCC1CC2(CCN(Cc3cccnc3)CC2)CN1C(C)C` (configuration not stated), the cytotoxicity at 10 µM is -4.21%.

On to `Cc1cc(C)n(CC2CCCN2C(=O)CCc2ccncc2)n1` (configuration not stated), for which the cytotoxicity at 10 µM is -14.4%.

Regarding `CC(C)C(NC(=O)NCCNc1ncccn1)c1cccs1` (configuration not stated), the cytotoxicity at 10 µM amounted to 2.71%.

For the compound `Cc1cnn(CCCNC(=O)NC2CCN(CC(F)(F)F)C2=O)c1` (configuration not stated), the cytotoxicity at 10 µM came out at 5.79%.

On to `O=C([C@H]1CN(CCc2ccccc2)C[C@H]2OCC[C@@H]12)N1CCCO1`, for which the cytotoxicity at 10 µM is -9.49%.

On to `CN1CCOC(CNCc2cccc(OCc3ccccn3)c2)C1` (configuration not stated), for which the cytotoxicity at 10 µM was -16.5%.

Turning to `O=C(NCCCN1CCOCC1)c1cc(-c2ccccc2)[nH]n1`, the cytotoxicity at 10 µM is -161%.

On to `Cc1occc1C(=O)Nc1ccnc(OC2CCOC2)c1` (configuration not stated), for which the cytotoxicity at 10 µM was -12.8%.

With `CC(=O)NC1CCN(c2nc(C)nc3c2c(C)nn3C)C1` (configuration not stated), the cytotoxicity at 10 µM worked out at 8.32%.

`Cc1cccc(-n2cnc(Cl)c2CO)c1`: the cytotoxicity at 10 µM is -11.8%.

Take `NC(=O)c1cncc(Oc2cccc(CN3CCCC3)c2Cl)n1`: the cytotoxicity at 10 µM is -3.47%.

As for `CCc1nc(CN2CCCN(C(=O)COCC3CC3)CC2)cs1`, the cytotoxicity at 10 µM is -5.2%.

As for `N#Cc1cccc(S(=O)(=O)N2CCCCC2CCN2CCCC2)c1` (configuration not stated), the cytotoxicity at 10 µM was -123%.

Regarding `O=C1CCC2(CCN(CC[C@@H](O)c3ccccc3)CC2)CN1CC1CC1`, the cytotoxicity at 10 µM came out at 4.51%.

Regarding `Cc1cc(CN(C)C(=O)NCc2ccnc(N(C)C)c2)no1`, the cytotoxicity at 10 µM was 5.85%.

For the compound `Cc1cnn(C(C)C2CC2)c1NC(=O)c1ccc(Cn2cnnn2)cc1` (configuration not stated), the cytotoxicity at 10 µM is -2.06%.

Take `Cc1cc(-c2cccc(-c3ccn(CCCO)n3)c2)nc(N(C)C)n1`: the cytotoxicity at 10 µM was -5.42%.

`C[C@H](NC(=O)c1cccc(CCC(C)(C)O)c1)C(N)=O`: the cytotoxicity at 10 µM was -0.511%.

`CN(Cc1cnc(N)nc1)C(=O)c1coc(COc2cccc(F)c2)n1`: the cytotoxicity at 10 µM worked out at 0.998%.

For `COCC(=O)N1CC(c2ccnc(Nc3ccc(C)cn3)n2)C1`, the cytotoxicity at 10 µM was -30.9%.

`CC(NC(=O)CCn1cccn1)c1cccs1` (configuration not stated): the cytotoxicity at 10 µM was -3.57%.

As for `CN1Cc2ccccc2CC2(CCN(C(=O)N3CCOCC3)CC2)C1=O`, the cytotoxicity at 10 µM stood at 1.02%.

As to `O=C(O)c1cc(C2=CCCCC2)cc(S(=O)(=O)NCc2ccccn2)c1`, the cytotoxicity at 10 µM is -46.6%.

(Values after ChEMBL document CHEMBL4513216, “Probing the Open Global Health Chemical Diversity Library for Multistage-Active Starting Points for Next-Generation Antimalarials” (ACS Infect Dis, 2020).)
